In the library only some 2% were active in any assay of this set; here they are far more common.
B2AR ag = agonists of human beta-2 adrenergic receptor inducing internalization. Am2.2-beta2AR cells, FAP receptor internalization, flow cytometry. AID 504454. P07550. actives 0.43% (n = 340,000). response, % (concentration not given with the values);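 active = response above a set limit, near 3 SD of response in nonfluorescent compounds, cut at about 42% in these data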
NTR1 agonist = activates human neurotensin receptor 1; P30989; NTR1-U2OS beta-arrestin-GFP spot imaging, agonist mode; actives 0.17% (n = 330,000); activation, % at 20 µM;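 active = activation at or above 40% of the spot to cytoplasm intensity ratio, with at least 20 cells analyzed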;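 also: 0% = DMSO without peptide and 100% = 100 nM NTR1 peptide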
Target sequence (P30989 whole entry, looked up): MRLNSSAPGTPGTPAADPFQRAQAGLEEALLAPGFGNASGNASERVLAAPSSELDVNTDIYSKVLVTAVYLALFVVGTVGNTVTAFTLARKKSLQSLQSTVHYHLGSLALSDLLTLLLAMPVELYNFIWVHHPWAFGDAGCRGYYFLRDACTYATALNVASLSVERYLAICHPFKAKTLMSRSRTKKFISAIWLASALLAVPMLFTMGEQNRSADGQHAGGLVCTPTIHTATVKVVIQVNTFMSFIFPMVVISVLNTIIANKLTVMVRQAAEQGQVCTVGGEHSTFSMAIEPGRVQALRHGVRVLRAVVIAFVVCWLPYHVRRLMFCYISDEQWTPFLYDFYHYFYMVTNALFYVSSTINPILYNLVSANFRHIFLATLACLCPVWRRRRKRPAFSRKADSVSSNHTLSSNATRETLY
TAG inh = inhibitors of triacylglycerol accumulation | H9c2 cells, Nile Red lipid (TAG) fluorescence; cells loaded with 200 µM oleic acid | inhibition, % at 12.5 µM | actives 0.66% (n = 230,000);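 active = pattern-corrected inhibition of lipid staining of at least 50% with the nuclear-stain viability signal not falling by more than 50%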;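 also: 0% = DMSO wells and 100% = triacsin C control wells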
Arrestin-AP2 inh = human beta-arrestin and AP2 interaction inhibition | FITC-arrestin peptide / GST-AP2 beads, flow cytometry; AP2 beta2 appendage carries R879A mutation | inhibition, % at 10 µM | actives 0.31% (n = 340,000) | AID 504490;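 active = inhibition above a set limit, near 3 SD of compounds lacking own fluorescence, cut at about 54% in these data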;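 also: plate controls were DMSO wells for no effect and 5 µM unlabelled arrestin peptide for full effect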
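system = GST-tagged AP2 beta2-adaptin appendage (R879A) on 4 µm glutathione beads | reagent = FITC-labelled arrestin peptide probe, 50 nM final | schedule = compound with beads 12 min RT, then probe 1 h RT | signal = HyperCyt-sampled flow cytometry, FL1 channel, ex 488/em 535 nm | read-out = percent response from loss of bead-bound FITC fluorescence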
Lipid droplet = hepatic lipid droplet formation modulation. AML12 mouse hepatocytes, oleate lipid droplets, BODIPY imaging. inhibition, % at 6.5 µM. AID 1656. actives 0.4% (n = 240,000);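 active = lipid droplet intensity inhibited by at least 50%, with more than 500 cells counted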
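Test system: AML12 hepatocytes (mouse); reagent: oleate loading, 100 µM; dosing: one dose, 6.5 µM compound; incubation: overnight exposure; signal: fluorescence imaging, 20x objective, two fields per well; read-out basis: % inhibition of corrected integrated BODIPY droplet signal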
GRK2 aptamer HTS = inhibitors of human GRK2 displacing RNA aptamer. inhibition of aptamer binding, % at 10 µM. actives 0.59% (n = 330,000). P25098. bead flow cytometry, FAM-aptamer displacement from GRK2;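 active = inhibition of aptamer binding above 40%, roughly 3 SD of noise, on plates passing a quality check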;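 also: median bead fluorescence of bound FAM aptamer so fluorescent compounds give negative values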
* marks the source's active call; other numbers are inactive results; / = no result shown.

SMILES | B2AR ag | NTR1 agonist | TAG inh | Arrestin-AP2 inh | Lipid droplet | GRK2 aptamer HTS
CCOCCCN(C)C1CCN(C(=O)c2oc3ccccc3c2NC(=O)c2ccc(F)cc2)CC1 | -12 | 0 | / | 5 | -3 | 1
COc1ccc(CC(N)c2csc(NC(=O)c3cc(C(C)(C)C)nn3Cc3ccccc3)n2)cc1 (configuration not stated) | / | / | 112* | / | / | /
CCN(CC)c1ccc(NC2=C(Cl)C(=O)c3ccccc3C2=O)cc1 | 74* | / | / | 55* | -22 | 4
Clc1ccccc1OCc1nnc(-c2ccccc2Br)o1 | -9 | 1 | -23 | -1 | / | 0
COC(=O)c1cc(C)nc2c1C(=O)C(=O)C=C2N1CCOCC1 | 61* | 1 | / | 3 | -20 | 14
O=C(CSc1ccc(Cl)cc1)c1ccco1 | 3 | 0 | / | 28 | / | 58*
C#CCOCCOCCOCCNc1nc(N2CCN(C(=O)CCCCCCCCCCNC(=O)[C@H](CCCCN)n3cc(C[C@@H](C)CC)nn3)CC2)nc(N2CCN(C(=O)CCCCCCCCCCNC(=O)[C@H](CCCN=C(N)N)n3cc(C[C@@H](C)CC)nn3)CC2)n1 | 42* | 1 | 1 | -6 | / | 0
CCOC(=O)C1=NN(C(C)=O)C2(CC(=O)N(c3cc(C)cc(C)c3)C2=O)C1 (configuration not stated) | 2 | 2 | / | 0 | -17 | 100*
CCN1C(=O)[C@@H]2[C@@H](c3ccc(-c4ccc(Cl)c(Cl)c4)c(OC)c3)N3CCCC[C@@]3(C(=O)OC)[C@@H]2C1=O | 5 | -1 | 8 | 32 | / | 2
CCOc1cc(C=O)c(Br)cc1OC1CCCC1 | 44* | 2 | 11 | -7 | / | 4
C/C=C(\C)C(=O)OC1[C@H](OC(C)=O)C2(CO)C(CC1(C)C)C1=CCC3C4(C)CCC(O[C@@H]5O[C@H](C(=O)O)[C@@H](O[C@@H]6O[C@H](CO)[C@@H](O)[C@H](O)[C@H]6O)[C@H](O)[C@H]5O[C@H]5O[C@H](CO)[C@@H](O)[C@H](O)[C@H]5O)[C@](C)(CO)C4CCC3(C)[C@]1(C)C[C@H]2O (some centres not stated) | 61* | / | / | 4 | / | /
Cc1cc(C(=O)N2CCc3c([nH]c4ccccc34)C2c2cccc(Cl)c2)nn1C (configuration not stated) | 5 | 7 | 8 | 14 | 67* | 1
Cc1ccc(S(=O)(=O)N2CCC(C(=O)NC3CCCC3)CC2)cc1Cl | 3 | -2 | / | 0 | -4 | 0
COc1ccc(C)cc1NC(=O)C(Sc1nnc(Nc2cc(C)ccc2OC)s1)c1ccccc1 (configuration not stated) | -6 | 1 | 23 | 10 | 73* | 0
Cc1cc(C(=O)c2ccc(C(C)(C)C)cc2)c(NC(=O)CCl)s1 | 96* | 16 | / | 11 | 13 | 0
O=C(CSc1nnc(COc2ccc(Cl)cc2)o1)Nc1ccc(N2CCOCC2)cc1 | -12 | 0 | 4 | 28 | / | /
O=[N+]([O-])c1cc(Br)c(Nc2ccccc2)c([N+](=O)[O-])c1 | 47* | 39 | / | -26 | -2 | 1
CN1Cc2c(N3CCOCC3)nc3sc(C(=O)c4ccc(Br)cc4)c(N)c3c2CC1(C)C | 20 | 8 | 68* | 3 | 25 | 0
CCN(/C=N/S(=O)(=O)c1ccc(Cl)cc1)CC | 0 | 0 | -21 | 6 | -2 | 0
CC(C)N=c1c([N+](=O)[O-])nn(C)n1O | 5 | 0 | 0 | 4 | 16 | 0
CC(C)(C)c1cnnn1-c1ccc(C(=O)CCl)cc1 | 45* | -3 | -13 | 20 | 4 | 0
O=C(CS(=O)(=O)c1ccc(F)cc1)NCCS(=O)(=O)c1ccccc1 | 12 | -1 | / | 6 | -4 | 3
CCn1c(C)nc2cc(C(=O)NNC(=O)Nc3ccc(Cl)c(Cl)c3)ccc21 | / | -1 | / | / | -2 | 0
Cn1c(N=Nc2ccc(N3CCOCC3)cc2)[n+](C)c2ccccc21 | -12 | / | 51* | -5 | -3 | /
CCOc1ccc(OCCC(=O)NNC(=O)c2cc(OC)c(OC)c(OC)c2)cc1 | 83* | 0 | -2 | 5 | / | 3
SMILES | B2AR ag | NTR1 agonist | TAG inh | Arrestin-AP2 inh | Lipid droplet | GRK2 aptamer HTS
Oc1cccc(/C=N/NC(=S)Nc2cccnc2)c1O | -2 | / | / | 14 | 12 | 18
Clc1cccc(C2Nc3cccc4cccc(c34)N2)c1 | 0 | 0 | / | 55* | -4 | 0
COC1=CC(=O)C=C(OC)C1=O | 53* | / | 17 | 7 | / | /
CCOc1ccc(-n2c(C)cc(C(=O)CCl)c2C)cc1 | 46* | 12 | 59* | -10 | 28 | 2
COc1ccc(/C=C(/NC(=O)c2ccco2)C(=O)N2CCOCC2)cc1 | 49* | 0 | / | -9 | 21 | 0
COC(=O)C1CC(c2ccccc2)N(c2ccccc2)O1 (configuration not stated) | / | / | 1 | / | / | /
CCOc1ccc(CCNC(=O)COC(=O)C2CC2)cc1OCC | -2 | -1 | 28 | 4 | / | 1
Cc1cccc2sc(NC(=O)CCNS(=O)(=O)c3cccs3)nc12 | 5 | 1 | 65* | -7 | / | 2
CCOc1ccccc1NC(=S)N1C2CCC1CC(NC(=O)NC13CC4CC(CC(C4)C1)C3)C2 (configuration not stated) | -10 | 1 | / | -5 | / | 3
O=S(=O)(Nc1ccc(O)cc1)c1cccc2cccnc12 | 4 | 0 | 4 | -3 | / | 0
Cc1cccc(-c2cccc(NC(=O)C3CCCN(C(=O)c4csc(C)n4)C3)c2)c1 (configuration not stated) | 10 | 2 | / | 31 | -2 | 0
CCCCn1c(=O)[nH]c(=O)c2c1nc(-c1ccc(C(F)(F)F)cc1)n2C | -1 | 10 | 19 | 11 | 18 | 3
N#C/C(=C\c1c[nH]c2ccc(Br)cc12)c1ccccn1 | 20 | 51* | / | 9 | -34 | 2
CCOc1ccc(CCNC(=O)CSC(=S)N2CCCC2)cc1OCC | 0 | 2 | 31 | -2 | / | 0
O=C(NCCN1CCOCC1)c1ccc(N2CCCC2)c([N+](=O)[O-])c1 | -8 | 0 | / | -58 | 1 | 2
O=C(C#Cc1ccccc1)c1ccco1 | 82* | 4 | / | 13 | 4 | 0
COc1cccc(CNC2CCCCCCC2)c1OC | -11 | 0 | -5 | -11 | -19 | 2
CS(=O)(=O)c1nc(-c2ccc(Br)cc2)cc(-c2ccccc2)c1C#N | 30 | 15 | 79* | 5 | 14 | 0
CCOc1ccccc1C(=O)NCC(=O)OCC(=O)N1CCCC1 | -5 | 2 | -3 | 5 | / | 3
COc1cccc(-c2cc(C(=O)Nc3ccccc3)c3ccccc3n2)c1 | 1 | 1 | 22 | 52 | / | 0
COc1cc(C(c2c(C)[nH][nH]c2=O)c2c(C)[nH][nH]c2=O)ccc1OCc1ccc([N+](=O)[O-])cc1 | 8 | 36 | / | 3 | -9 | 3
O=C(CNS(=O)(=O)c1cccc(Br)c1)NCC1CCCCC1 | -9 | -2 | / | 23 | 14 | 2
Cc1c(C(=O)N/N=C/c2cccnc2)sc(=S)n1C | 42* | 3 | / | -5 | 5 | 1
CCN(CC)S(=O)(=O)c1cccc(NC(=O)Nc2cccc(C(F)(F)F)c2)c1 | 17 | 41* | / | -12 | -7 | 2

Assay outcomes from PubChem.
